{"data": "Results from different studies", "target": "Serine/threonine-protein kinase WNK1 (WNK1, Homo sapiens, UniProt Q9H4A3)", "concentration": "1 µM", "note": "Compare with care: the assays were run in different laboratories."}
{"Structure (SMILES)": "COc1cnc(Nc2cccc(S(N)(=O)=O)c2)nc1N1CCN(c2ccccc2)C(=O)C1", "effect on": "binding", "method": "competition with immobilised ligand", "remaining binding [%]": 0}
{"Structure (SMILES)": "CN(C)c1ncc(F)c(-c2cnn3ncccc23)n1", "effect on": "binding", "remaining binding [%]": 87}
{"Structure (SMILES)": "O=C(c1ccc(Nc2ncc(Cl)c(-c3ccc(Cl)s3)n2)cc1)N1CCC(N2CCCC2)CC1", "effect on": "binding", "method": "competition with immobilised ligand", "remaining binding [%]": 95}
{"Structure (SMILES)": "F[C@@H]1CCN(c2nccc(-c3cnn4ncccc34)n2)C1", "effect on": "binding", "remaining binding [%]": 100}
{"Structure (SMILES)": "O=C(NCCCN1CCOCC1)c1ccc(Nc2ncc(Cl)c(-c3ccc(Cl)s3)n2)cc1", "effect on": "binding", "method": "competition with immobilised ligand", "remaining binding [%]": 89}
{"Structure (SMILES)": "O=C(O)[C@H]1[C@H](Cn2nnc3ccccc3c2=O)CC[C@@H]1C(=O)c1ccc(OCCC2CCOCC2)cc1", "effect on": "cell-free assay", "method": "competition with immobilised ligand", "remaining binding [%]": 100}
{"Structure (SMILES)": "O=C(Nc1c[nH]nc1C(=O)NC1CCNCC1)c1cc(F)cc(F)c1", "effect on": "binding", "method": "competition with immobilised ligand", "remaining binding [%]": 100}
{"Structure (SMILES)": "Cc1nc(N2CC[C@@H](O)C2)ncc1-c1cc(C(F)(F)F)cc2[nH]ncc12", "effect on": "binding", "method": "competition with immobilised ligand", "remaining binding [%]": 71}
{"Structure (SMILES)": "CCN1CCN(Cc2ccc(C(=O)Nc3ccc(C)c(Oc4ccc5c(c4)CC(=O)N5)c3)cc2C(F)(F)F)CC1", "effect on": "binding", "method": "competition with immobilised ligand", "remaining binding [%]": 100}
{"Structure (SMILES)": "CC(C)(O)c1cncc(-c2nc3ccc(F)cc3n2C2CC2)c1", "effect on": "cell-free assay", "method": "competition with immobilised ligand", "remaining binding [%]": 100}
{"Structure (SMILES)": "CN(C)c1nccc(-c2cnc3ncccn23)n1", "effect on": "binding", "remaining binding [%]": 100}
{"Structure (SMILES)": "Nc1ncc2c(n1)-c1c([nH]c3ccc(C#CC4CC4)cc13)CCCC2", "effect on": "binding", "method": "competition with immobilised ligand", "remaining binding [%]": 97}
{"Structure (SMILES)": "COc1ccnn2ncc(-c3ccnc(N(C)C)n3)c12", "effect on": "binding", "remaining binding [%]": 100}
{"Structure (SMILES)": "Cc1cnc(Nc2ccc(C(=O)N3CCC(N4CCCC4)CC3)cc2)nc1-c1cc2ccccc2s1", "effect on": "binding", "method": "competition with immobilised ligand", "remaining binding [%]": 90}
{"Structure (SMILES)": "CC1CCCN1c1nccc(-c2cnn3ncccc23)n1 (stereo not drawn)", "effect on": "binding", "remaining binding [%]": 98}
{"Structure (SMILES)": "O=C1NC(c2ccccn2)Sc2ccccc21 (stereo not drawn)", "effect on": "cell-free assay", "method": "competition with immobilised ligand", "remaining binding [%]": 91}
{"Structure (SMILES)": "N[C@H]1CCN(c2nccc(-c3cnn4ncccc34)n2)C1", "effect on": "binding", "remaining binding [%]": 8.4}
{"Structure (SMILES)": "CN(C)C(=O)Cn1cc(-c2nc([C@@](C)(c3ccc(-c4cnc(N)nc4)cc3)C3CC3)no2)cn1", "effect on": "cell-free assay", "method": "competition with immobilised ligand", "remaining binding [%]": 94}
